The record followed here is ChEMBL document CHEMBL4706672 (J Med Chem, 2021).

Molecules are shown by their SMILES. Calls of active or inactive are those of the source. No cut-off for these calls is given here.

In assay [1] the test system is BXPC-3. Nature of the assay: Antiproliferative activity against human BxPC-3 cells assessed as reduction in cell viability incubated for 3 days by MTT assay. To be noted: BXPC-3, 72 h. The class given is functional, cell-based.
The nature of assay [2]: Selectivity index, ratio of IC50 for antiproliferative activity against human HEK293 cell by MTT assay to IC50 for inhibition of IL-6 induced STAT3 transcription in human HEK293 cells. An outline of the steps:
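HEK-293 cells carrying an SIE-luc2P STAT3 reporter, seeded 10,000/well, stimulated with IL6 at 100 ng/ml for 24 h, then given compound for 24 h; luciferase reagent added and luminescence read after 5 min. A parallel 24 h MTT assay was run in the same cells. Mean ± SD of three independent experiments.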

For assay [3], the system named is BXPC-3. Nature of the assay: Reduction in NQO1 expression in human BxPC-3 cells at 2 to 6 uM incubated for 12 hrs in presence of proteasome inhibitor MG132 by western blot analysis. The class given is functional, cell-based. As to conditions: dose 2-6 µM. The method in brief:
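Immunoblot of BxPC-3 cells given a 2 h pretreatment with MG132 at 10 μM, then test agent for 12 h. Cell lysis, BCA assay, SDS-PAGE/PVDF, probed for STAT3, pSTAT3 and NQO1 with GAPDH as reference.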

The target of assay [4] is T1, Protein cereblon/E3 ubiquitin-protein ligase ZFP91 (Homo sapiens, UniProt Q96SW2+Q96JP5). Nature of the assay: Protac activity at CRBN/ZFP91 in human BxPC-3 cells assessed as induction of ZF91 degradation at 1 uM incubated for 16 hrs by western blot analysis. The assay is classed as cell-based. An outline of the steps: (§1)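 BxPC-3 cells treated for 4, 16 or 24 h across a concentration series. ZFP91 immunoblotted against GAPDH; bands quantified by densitometry, DC50 calculated from dose-response curves of the densitometry.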
Target sequence in this assay (Q96JP5 2-570 partner limits assumed): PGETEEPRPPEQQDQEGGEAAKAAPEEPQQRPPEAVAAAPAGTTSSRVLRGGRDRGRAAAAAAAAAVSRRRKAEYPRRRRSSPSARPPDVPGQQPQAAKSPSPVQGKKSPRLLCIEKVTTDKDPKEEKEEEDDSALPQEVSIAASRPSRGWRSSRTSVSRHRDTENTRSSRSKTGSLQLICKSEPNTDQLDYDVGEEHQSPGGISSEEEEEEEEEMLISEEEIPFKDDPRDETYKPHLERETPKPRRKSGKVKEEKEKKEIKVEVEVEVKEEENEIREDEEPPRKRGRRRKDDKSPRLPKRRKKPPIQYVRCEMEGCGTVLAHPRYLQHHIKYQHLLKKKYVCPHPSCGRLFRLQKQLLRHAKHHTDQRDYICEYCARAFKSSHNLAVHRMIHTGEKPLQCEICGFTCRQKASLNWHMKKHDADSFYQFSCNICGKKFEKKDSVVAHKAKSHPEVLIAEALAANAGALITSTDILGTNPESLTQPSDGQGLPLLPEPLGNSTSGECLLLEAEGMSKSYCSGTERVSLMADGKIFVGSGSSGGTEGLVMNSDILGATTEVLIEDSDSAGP
Target sequence in this assay (Q96SW2 whole entry): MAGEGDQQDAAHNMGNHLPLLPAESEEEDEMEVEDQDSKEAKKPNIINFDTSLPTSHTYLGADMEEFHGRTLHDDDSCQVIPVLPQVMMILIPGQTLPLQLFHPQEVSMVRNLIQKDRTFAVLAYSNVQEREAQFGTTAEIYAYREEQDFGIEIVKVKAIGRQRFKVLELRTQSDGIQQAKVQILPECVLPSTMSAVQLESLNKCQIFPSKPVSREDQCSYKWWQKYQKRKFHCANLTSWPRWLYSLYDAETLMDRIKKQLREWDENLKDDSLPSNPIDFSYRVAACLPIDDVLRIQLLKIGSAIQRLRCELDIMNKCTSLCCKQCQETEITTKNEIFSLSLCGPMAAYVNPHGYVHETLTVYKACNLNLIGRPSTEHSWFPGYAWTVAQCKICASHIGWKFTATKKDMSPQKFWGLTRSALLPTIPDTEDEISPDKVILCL

Assay [5] deals with T1, Protein cereblon/E3 ubiquitin-protein ligase ZFP91. Nature of the assay: Protac activity at CRBN/ZFP91 in human BxPC-3 cells assessed as induction of ZF91 degradation incubated for 16 hrs by western blot analysis. The assay is classed as cell-based. An outline of the steps:
as §1

The target is the same in assay [6]. Nature of the assay: Protac activity at CRBN/ZFP91 in human BxPC-3 cells assessed as degradation of ZFP91 at 0.5 uM incubated for 16 hrs in presence of napabucasin by western blot analysis. The class given is cell-based. An outline of the steps: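 Whole-cell lysates immunoblotted for ZFP91, GAPDH reference, densitometric quantification.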
Target sequence in this assay (Q96JP5 2-570 partner limits assumed): as the sequence (Q96JP5 2-570 partner limits assumed) above
Target sequence in this assay (Q96SW2 whole entry): as the sequence (Q96SW2 whole entry) above
Assay [7] addresses Protein cereblon/Eukaryotic peptide chain release factor GTP-binding subunit ERF3A (Homo sapiens) (UniProt Q96SW2+P15170). Nature of the assay: Protac activity at CRBN/GSPT in human BxPC-3 cells assessed as degradation of GSPT at 1 to 3 uM incubated for 16 hrs by western blot analysis. The class given is cell-based. As to conditions: dose 1-3 µM. An outline of the steps:
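BxPC-3 cells were treated with compound for 16 h, then lysed and immunoblotted for GSPT (1:1000) alongside GAPDH. Detection used fluorescent secondary antibodies on an Odyssey imager, and bands were quantified by densitometry.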

Assay [8] concerns the target Protein cereblon/E3 ubiquitin-protein ligase DTX3L (Homo sapiens) (UniProt Q96SW2+Q8TDB6). Nature of the assay: Protac activity at CRBN/DTX3L in human BxPC-3 cells assessed as DTX3L degradation incubated for 16 hrs by proteomic analysis. The class given is cell-based. The method in brief: (§2)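 TMT 10plex proteomics. […] Samples (75 μg) were reduced with DTT, alkylated with 2-chloroacetamide, acetone-precipitated, trypsin-digested overnight at 37 °C and TMT-labeled for LC-MS/MS relative quantitation.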

Assay [9] has as its target Protein cereblon/G2/mitotic-specific cyclin-B1 (Homo sapiens) (UniProt P14635+Q96SW2). Nature of the assay: Protac activity at CRBN/CCNB1 in human BxPC-3 cells assessed as CCNB1 degradation incubated for 16 hrs by proteomic analysis. The assay is classed as cell-based. The method in brief: as §2
For assay [10], the target named is Protein cereblon/WD repeat- and FYVE domain-containing protein 4 (Homo sapiens) (UniProt Q96SW2+Q6ZS81). Nature of the assay: Protac activity at CRBN/WDFY4 in human BxPC-3 cells assessed as WDFY4 degradation incubated for 16 hrs by proteomic analysis. The class given is cell-based. The method in brief:
(§3)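 BxPC-3 cells exposed 16 h in triplicate (control, PROTAC) or duplicate (other arms); lysed in RIPA at 4 °C, 75 μg protein per sample. Reduced with DTT (1 h, 55 °C), alkylated with 2-chloroacetamide, acetone-precipitated, trypsin-digested overnight at 37 °C, TMT 10plex labelled, relative quantitation by LC-tandem MS.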

Assay [11] has as its target Protein cereblon/Cold shock domain-containing protein E1 (Homo sapiens) (UniProt Q96SW2+O75534). Nature of the assay: Protac activity at CRBN/CSDE1 in human BxPC-3 cells assessed as CSDE1 degradation incubated for 16 hrs by proteomic analysis. The class given is cell-based. The method in brief:
as §2

The target of assay [12] is Protein cereblon/45 kDa calcium-binding protein (Homo sapiens) (UniProt Q96SW2+Q9BRK5). Nature of the assay: Protac activity at CRBN/SDF4 in human BxPC-3 cells assessed as SDF4 degradation incubated for 16 hrs by proteomic analysis. The assay is classed as cell-based. The method in brief:
as §2

Assay [13] addresses Protein cereblon/Laminin subunit beta-1 (Homo sapiens) (UniProt P07942+Q96SW2). Nature of the assay: Protac activity at CRBN/LAMB1 in human BxPC-3 cells assessed as LAMB1 degradation incubated for 16 hrs by proteomic analysis. The assay is classed as cell-based. An outline of the steps:
as §2

Assay [14] addresses Protein cereblon/Ubiquitin-conjugating enzyme E2 T (Homo sapiens) (UniProt Q96SW2+Q9NPD8). Nature of the assay: Protac activity at CRBN/UBE2T in human BxPC-3 cells assessed as UBE2T degradation incubated for 16 hrs by proteomic analysis. The class given is cell-based. An outline of the steps:
as §3

Assay [15] deals with Protein cereblon/Carbohydrate sulfotransferase 14 (Homo sapiens) (UniProt Q96SW2+Q8NCH0). Nature of the assay: Protac activity at CRBN/CHST14 in human BxPC-3 cells assessed as CHST14 degradation incubated for 16 hrs by proteomic analysis. The class given is cell-based. The method in brief:
as §2

In assay [16] the target is Protein cereblon/Methylated-DNA--protein-cysteine methyltransferase (Homo sapiens) (UniProt P16455+Q96SW2). Nature of the assay: Protac activity at CRBN/MGMT in human BxPC-3 cells assessed as MGMT degradation incubated for 16 hrs by proteomic analysis. The class given is cell-based. The method in brief: as §2
The target in assay [17] is Protein cereblon/Small EDRK-rich factor 2 (Homo sapiens) (UniProt Q96SW2+P84101). Nature of the assay: Protac activity at CRBN/SERF2 in human BxPC-3 cells assessed as SERF2 degradation incubated for 16 hrs by proteomic analysis. The class given is cell-based. The method in brief: as §2
A short description of assay [18]: Upregulation of HMGCR protein levels in human BxPC-3 cells incubated for 16 hrs by proteomic analysis. The assay is classed as functional. The method in brief: as §3
Assay [19] can be described thus: Upregulation of ECM1 protein levels in human BxPC-3 cells incubated for 16 hrs by proteomic analysis. The class given is functional. An outline of the steps:
as §3

The nature of assay [20]: Upregulation of ceramide glucosyltransferase protein levels in human BxPC-3 cells incubated for 16 hrs by proteomic analysis. The assay is classed as functional. The method in brief: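 BxPC-3 cells exposed to compound (2 μM) or DMSO control for 16 h, then lysed in RIPA buffer at 4 °C. Protein quantified by BCA; 75 μg per sample. TMT 10plex labeling: DTT reduction (1 h, 55 °C), 2-chloroacetamide alkylation (30 min, RT), acetone precipitation, overnight trypsin digestion at 37 °C, then LC-tandem MS relative quantitation. Control and treated samples run in triplicate.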

Assay [21] deals with BXPC-3. Nature of the assay: Reduction in NQO1 expression in human BxPC-3 cells at 2 to 6 uM incubated for 16 hrs in presence of protein synthesis inhibitor cycloheximide by western blot analysis. As to conditions: dose 2-6 µM.
Assay [22] has as its system BXPC-3. Nature of the assay: Inhibition of colony formation in human BxPC-3 cells assessed as reduction in colony formation at 0.06 to 0.5 uM incubated for 7 to 10 days in presence of NQO1 inhibitor dicoumarol. As to conditions: dose 0.06-0.5 µM.

Sequence of Protein cereblon/Carbohydrate sulfotransferase 14 (Homo sapiens) (Q8NCH0 whole entry, looked up): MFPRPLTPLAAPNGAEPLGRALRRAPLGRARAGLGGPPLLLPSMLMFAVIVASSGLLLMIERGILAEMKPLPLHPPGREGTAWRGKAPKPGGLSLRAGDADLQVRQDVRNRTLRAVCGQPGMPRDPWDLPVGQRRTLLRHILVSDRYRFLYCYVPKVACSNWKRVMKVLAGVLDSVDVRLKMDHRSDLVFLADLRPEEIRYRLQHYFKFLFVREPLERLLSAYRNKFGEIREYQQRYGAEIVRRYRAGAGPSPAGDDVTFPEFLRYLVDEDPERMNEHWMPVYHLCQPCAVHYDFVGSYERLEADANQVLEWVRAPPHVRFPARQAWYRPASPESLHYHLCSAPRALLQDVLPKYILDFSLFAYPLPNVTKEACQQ
Sequence of Protein cereblon/Carbohydrate sulfotransferase 14 (Homo sapiens) (Q96SW2 whole entry, looked up): as the sequence (Q96SW2 whole entry) above
Sequence of Protein cereblon/Eukaryotic peptide chain release factor GTP-binding subunit ERF3A (Homo sapiens) (P15170 whole entry, looked up): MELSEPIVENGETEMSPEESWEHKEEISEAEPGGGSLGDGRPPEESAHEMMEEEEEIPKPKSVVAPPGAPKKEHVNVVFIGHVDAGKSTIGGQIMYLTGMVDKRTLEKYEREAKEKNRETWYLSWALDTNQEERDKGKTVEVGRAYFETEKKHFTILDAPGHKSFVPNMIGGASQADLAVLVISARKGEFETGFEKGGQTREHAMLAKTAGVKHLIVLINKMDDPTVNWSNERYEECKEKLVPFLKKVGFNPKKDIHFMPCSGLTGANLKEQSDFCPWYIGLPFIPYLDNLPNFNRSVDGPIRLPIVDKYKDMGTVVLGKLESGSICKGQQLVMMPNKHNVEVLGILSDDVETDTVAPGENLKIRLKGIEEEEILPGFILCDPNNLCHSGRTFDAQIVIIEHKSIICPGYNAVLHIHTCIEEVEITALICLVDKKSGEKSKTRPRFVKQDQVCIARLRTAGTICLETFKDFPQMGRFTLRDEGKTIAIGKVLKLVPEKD
Sequence of Protein cereblon/Eukaryotic peptide chain release factor GTP-binding subunit ERF3A (Homo sapiens) (Q96SW2 whole entry, looked up): as the sequence (Q96SW2 whole entry) above
Sequence of Protein cereblon/Ubiquitin-conjugating enzyme E2 T (Homo sapiens) (Q96SW2 whole entry, looked up): as the sequence (Q96SW2 whole entry) above
Sequence of Protein cereblon/Ubiquitin-conjugating enzyme E2 T (Homo sapiens) (Q9NPD8 whole entry, looked up): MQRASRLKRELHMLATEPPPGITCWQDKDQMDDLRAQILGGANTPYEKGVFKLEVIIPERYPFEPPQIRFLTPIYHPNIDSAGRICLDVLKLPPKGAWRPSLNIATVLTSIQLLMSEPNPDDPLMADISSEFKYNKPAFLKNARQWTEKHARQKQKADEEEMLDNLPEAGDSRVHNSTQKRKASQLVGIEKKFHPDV
Sequence of Protein cereblon/45 kDa calcium-binding protein (Homo sapiens) (Q96SW2 whole entry, looked up): as the sequence (Q96SW2 whole entry) above
Sequence of Protein cereblon/45 kDa calcium-binding protein (Homo sapiens) (Q9BRK5 whole entry, looked up): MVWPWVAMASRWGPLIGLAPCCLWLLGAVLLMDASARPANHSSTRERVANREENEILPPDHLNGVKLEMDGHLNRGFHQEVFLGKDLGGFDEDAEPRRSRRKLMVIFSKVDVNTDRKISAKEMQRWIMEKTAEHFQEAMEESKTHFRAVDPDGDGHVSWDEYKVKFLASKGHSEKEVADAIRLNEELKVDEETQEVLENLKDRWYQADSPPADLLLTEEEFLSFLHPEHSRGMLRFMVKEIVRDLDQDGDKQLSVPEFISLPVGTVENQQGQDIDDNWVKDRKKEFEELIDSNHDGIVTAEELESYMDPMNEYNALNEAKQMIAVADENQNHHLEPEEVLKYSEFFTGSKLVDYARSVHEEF
Sequence of Protein cereblon/E3 ubiquitin-protein ligase DTX3L (Homo sapiens) (Q96SW2 whole entry, looked up, other chains not shown): as the sequence (Q96SW2 whole entry) above

On to `O=C1CCC(N2C(=O)c3cccc(NCCCCCC4CCN(CCNC(=O)c5cc6c(o5)C(=O)c5ccccc5C6=O)CC4)c3C2=O)C(=O)N1` (configuration not stated), for which the IC50 in the assay with BXPC-3 [1] came out at 800 nM. For the same compound, in assay [2], the “Ratio IC50” value was found to be 7. Besides, the outcome (in the assay on BXPC-3 [3]; in assay [4]; in assay [6]) was Active. Also, the DC50 in assay [5] is 80 nM. The outcome (in assay [7]; in the assay on BXPC-3 [21]) was inactive. The log2FC in assay [8] is -0.96; in assay [9], -0.84; in assay [10] it was -0.78; in assay [11], -0.75; in assay [12], -0.67; in [13], -0.67. For the same compound, the log2FC is -0.66 in assay [14]; -0.64 in assay [15]; -0.63 in [16]; -0.61 in [17]; 0.83 in [18]; 0.76 in [19]. This compound also came in with a log2FC in assay [20] of 0.62. Besides, the inhibition entry in the assay with BXPC-3 [22] is “Active”.
